Columns and labels:
RAW264.7 [1] = assay: Anti-inflammatory activity in mouse RAW264.7 cells assessed as inhibition of LPS-induced TNFalpha production at 0.1 uM pretreated for 1 hr followed by LPS stimulation and measured after 18 hrs by ELISA relative to control; assay type: functional; set-up: scale not given: the % may be the effect or the level left
How it was run: (§1)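 DMSO stocks (100 mM) were tested at 0.1, 1, 5 and 20 µM on LPS-stimulated RAW264.7 cells, with dexamethasone 1 µM as positive control. Secreted TNF-α or IL-6 was normalized to the percentage of viable LPS-stimulated cells at each concentration. Mean of three separate experiments, each in triplicate.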

RAW264.7 [2] = assay: Anti-inflammatory activity in mouse RAW264.7 cells assessed as inhibition of LPS-induced TNFalpha production at 1 uM pretreated for 1 hr followed by LPS stimulation and measured after 18 hrs by ELISA relative to control; assay type: functional; set-up: scale not given: the % may be the effect or the level left; how it was run: as §1
[3] = Cytotoxicity against mouse RAW264.7 cells assessed as cell viability at 0.1 uM incubated for 18 hrs by celltiter-glo luminescent assay relative to control; assay type: cell-based; conditions: read-out: Activity
How it was run: (§2)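 Non-stimulated RAW264.7 cells were exposed to 0.1, 1, 5 and 20 µM compound from 100 mM DMSO stocks. Percent viability is the mean of three separate experiments with triplicate samples.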

[4] = Cytotoxicity against mouse RAW264.7 cells assessed as cell viability at 1 uM incubated for 18 hrs by celltiter-glo luminescent assay relative to control; assay type: cell-based; conditions: read-out: Activity; how it was run: as §2
[5] = Cytotoxicity against mouse RAW264.7 cells assessed as cell viability at 5 uM incubated for 18 hrs by celltiter-glo luminescent assay relative to control; assay type: cell-based; conditions: read-out: Activity; how it was run: as §2
[6] = Cytotoxicity against mouse RAW264.7 cells assessed as cell viability at 20 uM incubated for 18 hrs by celltiter-glo luminescent assay relative to control; assay type: cell-based; conditions: read-out: Activity; how it was run: as §2
RAW264.7 [7] = assay: Anti-inflammatory activity in mouse RAW264.7 cells assessed as inhibition of LPS-induced TNFalpha production at 5 uM pretreated for 1 hr followed by LPS stimulation and measured after 18 hrs by ELISA relative to control; assay type: functional; set-up: scale not given: the % may be the effect or the level left; how it was run: as §1
RAW264.7 [8] = assay: Anti-inflammatory activity in mouse RAW264.7 cells assessed as inhibition of LPS-induced TNFalpha production at 20 uM pretreated for 1 hr followed by LPS stimulation and measured after 18 hrs by ELISA relative to control; assay type: functional; set-up: scale not given: the % may be the effect or the level left; how it was run: as §1
RAW264.7 [9] = assay: Anti-inflammatory activity in mouse RAW264.7 cells assessed as inhibition of LPS-induced IL-6 production at 0.1 uM pretreated for 1 hr followed by LPS stimulation and measured after 18 hrs by ELISA relative to control; assay type: functional; set-up: scale not given: the % may be the effect or the level left; how it was run: as §1
RAW264.7 [10] = assay: Anti-inflammatory activity in mouse RAW264.7 cells assessed as inhibition of LPS-induced IL-6 production at 1 uM pretreated for 1 hr followed by LPS stimulation and measured after 18 hrs by ELISA relative to control; assay type: functional; set-up: scale not given: the % may be the effect or the level left; how it was run: as §1
RAW264.7 [11] = assay: Anti-inflammatory activity in mouse RAW264.7 cells assessed as inhibition of LPS-induced IL-6 production at 5 uM pretreated for 1 hr followed by LPS stimulation and measured after 18 hrs by ELISA relative to control; assay type: functional; set-up: scale not given: the % may be the effect or the level left; how it was run: as §1
RAW264.7 [12] = assay: Anti-inflammatory activity in mouse RAW264.7 cells assessed as inhibition of LPS-induced IL-6 production at 20 uM pretreated for 1 hr followed by LPS stimulation and measured after 18 hrs by ELISA relative to control; assay type: functional; set-up: scale not given: the % may be the effect or the level left; how it was run: as §1

Compound	Activity (RAW264.7 [1]) [%]	Activity (RAW264.7 [2]) [%]	viability at 18 h, 0.1 µM [3] [%]	viability at 18 h, 1 µM [4] [%]	viability at 18 h, 5 µM [5] [%]	viability at 18 h, 20 µM [6] [%]	Activity (RAW264.7 [7]) [%]	Activity (RAW264.7 [8]) [%]	Activity (RAW264.7 [9]) [%]	Activity (RAW264.7 [10]) [%]	Activity (RAW264.7 [11]) [%]	Activity (RAW264.7 [12]) [%]
C=C1CC[C@H]2C(C)(C)CCC[C@]2(C)[C@H]1C/C=C(\CCO)C(=O)O	104.7	80.7	102	99.2	96.6	87.6	60.7	50.2	106	88.3	79.9	63.5
C=C1CC[C@H]2C(C)(C)CCC[C@]2(C)[C@H]1C/C=C1\C=COC1=O	94.1	84.6	102	97.7	90.8	82.6	53.6	26.6	99	99.6	85.9	61.5
C=C1CC[C@H]2C(C)(C)CCC[C@]2(C)[C@H]1C/C=C1\CC(OC)OC1=O (stereo partly specified)	104.7	77.7	102	102	101	100	44.7	27.5	101	79.1	70	59.9
C=C1CC[C@H]2C(C)(C)CCC[C@]2(C)[C@H]1/C=C/C1=CCOC1=O [VILLOSIN]	80.4	86.6	104	105	103	59	74.6	133.5	98.4	87.6	101.5	170.1
CC1(C)CCC[C@@]2(C)[C@H]1CC[C@]1(CO1)[C@@H]2C/C=C1\CCOC1=O	100.3	88.3	97.8	97.6	95.1	85.7	55.6	33.1	102.3	92.3	81.4	63.9
C=C1CC[C@H]2C(C)(C)CCC[C@]2(C)[C@H]1CC=O	104	91.7	100	101	101	91.9	73.7	48.5	100	95	93	72.8
C=C1CC[C@H]2C(C)(C)CCC[C@]2(C)[C@H]1C/C=C1/CCOC1=O	99.8	81.8	103	101	95.4	85	69.9	48	101.5	94.1	85.6	64.8
C=C1CC[C@H]2C(C)(C)CCC[C@]2(C)[C@H]1C[C@@H](O)C1=CCOC1=O [CURCUCOMOSIN C]	112	101.5	109	111	108	91.9	79.3	33.4	100.6	84	75.6	47.1
CC1(C)CCC[C@@]2(C)[C@H]1CC[C@@]1(CO1)[C@@H]2C/C=C1\CCOC1=O	114.8	88.6	101	97	90.9	80.4	48.4	20.5	101.6	79.7	35.2	22.3
C=C1CC[C@H]2C(C)(C)CCC[C@]2(C)[C@H]1C/C=C1\CC(OCC)OC1=O (stereo partly specified)	101.6	86.8	102	100	94.9	96.3	65.3	48.1	102.3	100.3	95.9	80.9
C=C1CC[C@H]2C(C)(C)CCC[C@]2(C)[C@H]1C/C=C1\CCOC1=O	104.4	94.6	103	107	102	100	73.1	52.6	103	93.9	83.9	76.3
C=C1CC[C@H]2C(C)(C)CCC[C@]2(C)[C@H]1C/C=C1\C(=O)OC[C@H]1O	98.7	71.6	100	95.5	81.7	47.5	17.5	4.8	100.7	76.9	32.2	10.1
CC1(C)CCC[C@]2(C)[C@H]3CC(=O)O[C@]3(C)CC[C@@H]12	104.8	101	99.3	96.6	97.2	95.9	79.9	63.9	94.6	100.3	93.8	89.7
